This is an account of results in ChEMBL document CHEMBL4613227, “Synthesis and evaluation of the HIF-1α inhibitory activity of 3(5)-substituted-4-(quinolin-4-yl)- and 4-(2-phenylpyridin-4-yl)pyrazoles as inhibitors of ALK5” (Bioorg Med Chem Lett, 2020).

What is called IC50 is the concentration that inhibits the measured activity by half.

For series [1], the system named is HCT-116. Kind of series: Inhibition of TNFalpha-induced HIF1alpha expression in human HCT116 cells at 10 to 50 uM by Western blot analysis. In kind it is functional, cell-based. The essentials: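 HCT116 exposed to TNF 10 ng/mL for 24 h with graded concentrations; total protein blotted for HIF-1α, Topo-I reprobe as loading control.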
(In general: Immunoblotting shows a protein as a band on a membrane.)

The test system of series [2] is HCT-116. Kind of series: Down regulation of TNF-induced MMP9 mRNA expression in human HCT116 cells at 50 uM pretreated for 12 hrs followed by TNF stimulation and measured after 12 hrs by Western blot analysis. Type of series: functional, cell-based. The settings on record: in the assay text read “RT-PCR analysis” for “Western blot analysis”. The essentials:
(§1)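 HCT116 preincubated 12 h with graded concentrations, then TNF 10 ng/mL for a further 12 h; ICAM-1, VEGF, MMP-9 transcripts measured by RT-PCR, GAPDH for equal RNA loading.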

Series [3] relates to HCT-116. Kind of series: Down regulation of TNF-induced VEGF protein expression in human HCT116 cells at 50 uM pretreated for 12 hrs followed by TNF stimulation and measured after 24 hrs by Western blot analysis. In kind it is functional, cell-based. The essentials:
(§2)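 HCT116 pretreated 12 h with 50 μM, then TNF (10 ng/mL) 24 h; whole cell extracts immunoblotted for ICAM-1, MMP-9, VEGF with tubulin as loading reference.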

Series [4] concerns the target Hypoxia-inducible factor 1-alpha (Homo sapiens) (UniProt Q16665). Kind of series: Inhibition of HIF1alpha transcriptional activity in hypoxia-induced human HCT116 cells co-transfected with luciferase reporter plasmid containing six copies of HREs and pRL-CMV plasmid by luciferase reporter gene assay. In kind it is cell-based. The settings on record: HCT-116. The essentials: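 HCT116 transiently co-transfected with pGL3-HRE-luciferase and pRL-CMV; after 24 h, incubated under hypoxia with graded concentrations; luciferase activity read; mean ± SD, three independent experiments.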

The subject of series [5] is HCT-116. Kind of series: Antiproliferative activity against human HCT116 cells assessed as reduction in TNF-induced number of Edu positive cells at 50 uM pretreated for 12 hrs followed by TNF stimulation and measured after 30 mins by Edu-incorporation based fluorescence microscopic analysis. Type of series: functional, cell-based. The essentials:
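HCT116 cells pretreated 12 h (50 μM), then TNF 10 ng/ml for 30 min; EdU-labelled proliferating cells examined by fluorescence microscopy; mean ± SD of three independent experiments.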

The subject of series [6] is HCT-116. Kind of series: Inhibition of colony formation in TNF-induced human HCT116 cells pretreated with compound for 12 hrs before TNF stimulation for 30 mins and followed by replacement of fresh medium incubated for 10 days by crystal violet staining based analysis. Type of series: functional, cell-based. The essentials:
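HCT116 treated 12 h (10, 30, 50 μM), then TNF 10 ng/ml 30 min; medium replaced, growth continued 10 days; crystal violet staining; mean ± SD of three independent experiments.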

The subject of series [7] is HCT-116. Kind of series: Induction of apoptosis in human HCT116 cells assessed as necrotic cells at 50 uM after 12 hrs by Annexin-V/PI-staining based flow cytometric analysis (reference value: 3.5%). In kind it is functional.
In series [8] the test system is HCT-116. Kind of series: Induction of apoptosis in human HCT116 cells assessed as early apoptotic cells at 50 uM after 12 hrs by Annexin-V/PI-staining based flow cytometric analysis (reference value: 1%). Type of series: functional. (A flow cytometer gives signals particle by particle.)
Series [9] concerns HCT-116. Kind of series: Induction of apoptosis in human HCT116 cells assessed as effect on cleaved caspase 8 expression at 50 uM after 12 hrs by Western blot analysis. In kind it is functional, cell-based.
Series [10] has as its target Hypoxia-inducible factor 1-alpha (Homo sapiens) (UniProt Q16665). Kind of series: Inhibition of HIF1-alpha (unknown origin).
Series [11] concerns HCT-116. Kind of series: Induction of apoptosis in human HCT116 cells assessed as early apoptotic cells at 50 uM preincubated for 12 hrs followed by TNF stimulation and measured after 24 hrs by Annexin-V/PI-staining based flow cytometric analysis (reference value: 2.8%). In kind it is functional.
Series [12] has as its system HCT-116. Kind of series: Down regulation of TNF-induced MMP9 protein expression in human HCT116 cells at 50 uM pretreated for 12 hrs followed by TNF stimulation and measured after 24 hrs by Western blot analysis. Type of series: functional, cell-based. The essentials: as §2
Series [13] has as its system HCT-116. Kind of series: Induction of apoptosis in human HCT116 cells assessed as effect on cleaved caspase 3 expression at 50 uM after 12 hrs by Western blot analysis. In kind it is functional, cell-based.
The subject of series [14] is HCT-116. Kind of series: Induction of apoptosis in human HCT116 cells assessed as viable cells at 50 uM after 12 hrs by Annexin-V/PI-staining based flow cytometric analysis (reference value: 95.3%). In kind it is functional. To be noted: HCT-116, 12 h, read-out: Activity.
The subject of series [15] is HCT-116. Kind of series: Induction of apoptosis in human HCT116 cells assessed as effect on cleaved caspase-3 expression at 50 uM preincubated for 12 hrs followed by TNF-stimulation and measured after 24 hrs by Western blot analysis. Type of series: functional, cell-based. The essentials:
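HCT116 pretreated 12 h with 50 μM, then TNF (10 ng/mL) 24 h; whole cell extracts blotted for cleaved caspase-8, cleaved caspase-3, cleaved PARP, tubulin.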

Series [16] relates to HCT-116. Kind of series: Down regulation of TNF-induced ICAM-1 protein expression in human HCT116 cells at 50 uM pretreated for 12 hrs followed by TNF stimulation and measured after 24 hrs by Western blot analysis. Type of series: functional, cell-based. The essentials:
as §2

Series [17] has as its system HCT-116. Kind of series: Cytotoxicity against human HCT116 cells up to 50 uM after 24 hrs by MTT assay. Type of series: cell-based. The settings on record: hct-116, 24 h. The essentials: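 Cell viability of HCT116 by MTT after 24 h exposure to graded concentrations up to 50 μM.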
The subject of series [18] is HCT-116. Kind of series: Induction of apoptosis in human HCT116 cells assessed as PARP cleavage at 50 uM after 12 hrs by Western blot analysis. Type of series: functional, cell-based.
Series [19] has as its system HCT-116. Kind of series: Down regulation of TNF-induced ICAM-1 mRNA expression in human HCT116 cells at 50 uM pretreated for 12 hrs followed by TNF stimulation and measured after 12 hrs by Western blot analysis. Type of series: functional, cell-based. The settings on record: in the assay text read “RT-PCR analysis” for “Western blot analysis”. The essentials:
as §1

The next series addresses T1, TGF-beta receptor type-1 (Homo sapiens, UniProt P36897).
T1 sequence (P36897 whole entry): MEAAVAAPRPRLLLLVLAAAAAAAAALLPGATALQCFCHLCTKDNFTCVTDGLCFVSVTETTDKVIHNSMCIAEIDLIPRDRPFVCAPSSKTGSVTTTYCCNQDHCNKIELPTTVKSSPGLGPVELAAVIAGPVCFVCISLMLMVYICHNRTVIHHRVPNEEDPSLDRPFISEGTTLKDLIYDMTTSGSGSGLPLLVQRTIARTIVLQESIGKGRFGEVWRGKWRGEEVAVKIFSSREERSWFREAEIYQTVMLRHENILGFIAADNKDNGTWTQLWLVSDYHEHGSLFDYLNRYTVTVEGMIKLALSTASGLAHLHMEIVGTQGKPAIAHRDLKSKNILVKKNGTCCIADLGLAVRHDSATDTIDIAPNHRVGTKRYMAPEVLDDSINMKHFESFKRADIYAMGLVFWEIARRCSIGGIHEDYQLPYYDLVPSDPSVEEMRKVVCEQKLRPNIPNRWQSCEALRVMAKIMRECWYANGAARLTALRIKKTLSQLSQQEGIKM
Kind of series: Inhibition of recombinant GST-tagged human ALK5 expressed in baculovirus infected Sf9 insect cells. The essentials: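 IC50 determination against ALK5 (human GST-fusion, Sf9 baculovirus) and p38α (untagged human, E. coli); values averaged from three independent experiments run in triplicate.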

Series [20] relates to HCT-116. Kind of series: Induction of apoptosis in human HCT116 cells assessed as late apoptotic cells at 50 uM preincubated for 12 hrs followed by TNF stimulation and measured after 24 hrs by Annexin-V/PI-staining based flow cytometric analysis (reference value: 1.4%). Type of series: functional.
Series [21] deals with HCT-116. Kind of series: Down regulation of TNF-induced VEGF mRNA expression in human HCT116 cells at 50 uM pretreated for 12 hrs followed by TNF stimulation and measured after 12 hrs by Western blot analysis. In kind it is functional, cell-based. To be noted: in the assay text read “RT-PCR analysis” for “Western blot analysis”. The essentials:
as §1

The source made the active and inactive calls. No cut-off for these calls is given here.

Hypoxia-inducible factor 1-alpha (Homo sapiens), sequence (Q16665 whole entry, looked up): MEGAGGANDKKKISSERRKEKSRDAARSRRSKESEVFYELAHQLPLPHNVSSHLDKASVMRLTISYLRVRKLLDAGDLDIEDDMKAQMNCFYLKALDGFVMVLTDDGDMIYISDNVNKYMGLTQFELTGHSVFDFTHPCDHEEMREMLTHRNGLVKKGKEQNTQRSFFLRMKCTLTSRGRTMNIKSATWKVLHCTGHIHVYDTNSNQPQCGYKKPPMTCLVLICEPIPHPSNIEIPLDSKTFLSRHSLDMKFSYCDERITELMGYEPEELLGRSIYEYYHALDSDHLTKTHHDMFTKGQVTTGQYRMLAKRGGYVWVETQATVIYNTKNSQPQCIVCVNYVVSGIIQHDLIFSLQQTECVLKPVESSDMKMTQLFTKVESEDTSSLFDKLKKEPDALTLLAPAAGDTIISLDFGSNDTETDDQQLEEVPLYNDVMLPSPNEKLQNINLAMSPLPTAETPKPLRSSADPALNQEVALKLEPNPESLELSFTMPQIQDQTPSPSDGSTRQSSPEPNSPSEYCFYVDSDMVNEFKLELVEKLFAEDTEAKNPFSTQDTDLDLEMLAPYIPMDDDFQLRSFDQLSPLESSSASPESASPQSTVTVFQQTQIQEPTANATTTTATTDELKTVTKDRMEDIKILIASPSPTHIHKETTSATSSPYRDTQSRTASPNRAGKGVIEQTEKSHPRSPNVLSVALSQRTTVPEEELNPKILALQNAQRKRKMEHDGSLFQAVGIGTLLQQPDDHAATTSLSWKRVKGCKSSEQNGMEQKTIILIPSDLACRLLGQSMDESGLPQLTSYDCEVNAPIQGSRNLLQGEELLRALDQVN

With `Cc1cccc(-c2nn(CC(=S)Nc3cccc(C#N)c3)cc2-c2ccnc3ccccc23)n1`, the inhibition result (with HCT-116 [1]; in series [10]) was “Active” in each case. The result with HCT-116 [2], in the series with HCT-116 [3], with HCT-116 [5], with HCT-116 [9], in the series with HCT-116 [12] and in the series on HCT-116 [13] was Active. For the same compound, the outcome with HCT-116 [15], in the series with HCT-116 [16], with HCT-116 [18], with HCT-116 [19] and with HCT-116 [21] was Active. Further, the inhibition result (in series [4]; with HCT-116 [6]) was “Dose-dependent effect” in each case. Besides, the Activity in the series with HCT-116 [7] is given as 8.5%; in the series on HCT-116 [8], 3.1%; in the series on HCT-116 [11] it was 4.4%; with HCT-116 [17], “Non-Toxic”; with HCT-116 [20], 3.6%. Further, in the series with HCT-116 [14], the viability at 50 µM was 85.2%. In addition, at TGF-beta receptor type-1, the IC50 came to 69 nM.
